# In ChEMBL document CHEMBL4028872, “Structure-Activity Relationship, Pharmacological Characterization, and Molecular Modeling of Noncompetitive Inhibitors of the Betaine/γ-Aminobutyric Acid Transporter 1 (BGT1)” (J Med Chem, 2017):
# What was measured:
# Type in all cases: cell-based
# [1] = molecular target: T1, Sodium- and chloride-dependent GABA transporter 2 (Homo sapiens, UniProt Q9NSD5); assay: Inhibition of human GAT2 expresses in tsA201 cells assessed as reduction in [3H]GABA uptake after 3 mins by scintillation counting method
# T1 sequence (Q9NSD5 whole entry): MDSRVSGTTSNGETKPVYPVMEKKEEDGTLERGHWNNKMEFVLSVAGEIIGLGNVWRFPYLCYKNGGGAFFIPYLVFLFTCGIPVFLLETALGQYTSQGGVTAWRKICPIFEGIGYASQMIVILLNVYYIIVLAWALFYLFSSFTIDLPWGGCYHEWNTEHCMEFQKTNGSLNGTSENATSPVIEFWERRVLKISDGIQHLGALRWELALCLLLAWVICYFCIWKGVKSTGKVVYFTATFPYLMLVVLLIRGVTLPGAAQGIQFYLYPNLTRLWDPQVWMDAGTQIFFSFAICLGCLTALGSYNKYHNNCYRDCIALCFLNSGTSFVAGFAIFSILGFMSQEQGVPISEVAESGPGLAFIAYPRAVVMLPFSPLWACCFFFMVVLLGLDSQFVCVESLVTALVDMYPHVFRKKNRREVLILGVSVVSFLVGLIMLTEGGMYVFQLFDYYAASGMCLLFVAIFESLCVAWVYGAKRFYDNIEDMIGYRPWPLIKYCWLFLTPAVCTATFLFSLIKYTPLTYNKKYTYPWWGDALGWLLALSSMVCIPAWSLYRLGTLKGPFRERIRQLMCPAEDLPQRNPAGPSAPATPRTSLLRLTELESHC
# How it was run: (§1)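 Wild-type human GAT transiently expressed in tsA201 cells via pcDNA5/FRT and PolyFect. Uptake of 30 nM [3H]GABA was run for 3 min at 37 °C in HBSS/20 mM HEPES with 1 mM CaCl2 and 1 mM MgCl2, pH 7.4, across a range of test concentrations. Ice-cold washes were followed by scintillation counting. IC50 was obtained by sigmoidal variable-slope fitting, reported as mean pIC50 ± S.E.M.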
# [2] = molecular target: T2, Sodium- and chloride-dependent betaine transporter (Homo sapiens, UniProt P48065); assay: Inhibition of human BGT1 expresses in tsA201 cells assessed as reduction in [3H]GABA uptake after 3 mins by scintillation counting method
# T2 sequence (P48065 whole entry): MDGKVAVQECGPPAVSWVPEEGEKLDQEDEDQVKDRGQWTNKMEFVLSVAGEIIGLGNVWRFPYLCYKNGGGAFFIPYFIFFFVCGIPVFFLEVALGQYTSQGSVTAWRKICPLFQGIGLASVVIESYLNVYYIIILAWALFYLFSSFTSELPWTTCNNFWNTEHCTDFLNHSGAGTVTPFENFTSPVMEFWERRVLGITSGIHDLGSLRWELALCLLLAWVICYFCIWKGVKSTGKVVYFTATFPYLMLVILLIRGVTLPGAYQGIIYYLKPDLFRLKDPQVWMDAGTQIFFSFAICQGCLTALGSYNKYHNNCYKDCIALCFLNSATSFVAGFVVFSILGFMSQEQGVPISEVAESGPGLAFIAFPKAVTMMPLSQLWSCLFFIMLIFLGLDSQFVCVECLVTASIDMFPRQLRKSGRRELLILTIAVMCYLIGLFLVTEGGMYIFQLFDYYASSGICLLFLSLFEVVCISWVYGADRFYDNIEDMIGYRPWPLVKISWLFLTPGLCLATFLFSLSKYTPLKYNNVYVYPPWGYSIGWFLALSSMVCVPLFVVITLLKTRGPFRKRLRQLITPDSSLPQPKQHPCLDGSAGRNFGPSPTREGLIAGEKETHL
# How it was run: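 tsA201 cells transiently transfected with wild-type or mutant human BGT1 (PolyFect) were plated about 24 h before assay. Three ice-cold washes followed, then scintillation counting.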
# [3] = molecular target: Sodium- and chloride-dependent GABA transporter 1 (Homo sapiens, UniProt P30531)
# Sodium- and chloride-dependent GABA transporter 1, sequence (P30531 whole entry): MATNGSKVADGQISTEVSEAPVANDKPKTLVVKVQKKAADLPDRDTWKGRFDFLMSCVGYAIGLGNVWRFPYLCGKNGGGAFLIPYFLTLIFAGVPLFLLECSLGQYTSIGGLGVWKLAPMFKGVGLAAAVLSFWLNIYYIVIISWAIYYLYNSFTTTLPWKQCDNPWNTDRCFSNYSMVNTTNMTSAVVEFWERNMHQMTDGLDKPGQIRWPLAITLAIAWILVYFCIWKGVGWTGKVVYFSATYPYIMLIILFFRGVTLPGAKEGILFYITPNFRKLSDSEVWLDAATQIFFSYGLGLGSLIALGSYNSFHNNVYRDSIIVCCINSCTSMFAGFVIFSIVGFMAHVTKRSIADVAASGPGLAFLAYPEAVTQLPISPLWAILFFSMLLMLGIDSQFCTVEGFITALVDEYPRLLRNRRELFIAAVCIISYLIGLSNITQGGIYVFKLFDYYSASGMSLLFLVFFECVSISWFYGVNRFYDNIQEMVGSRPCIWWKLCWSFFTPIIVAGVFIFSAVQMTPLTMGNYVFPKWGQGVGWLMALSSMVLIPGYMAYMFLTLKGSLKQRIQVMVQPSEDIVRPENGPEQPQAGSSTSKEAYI
# [4] = molecular target: T3, Sodium- and chloride-dependent GABA transporter 3 (Homo sapiens, UniProt P48066); assay: Inhibition of human GAT3 expresses in tsA201 cells assessed as reduction in [3H]GABA uptake after 3 mins by scintillation counting method; how it was run: as §1
# T3 sequence (P48066 whole entry): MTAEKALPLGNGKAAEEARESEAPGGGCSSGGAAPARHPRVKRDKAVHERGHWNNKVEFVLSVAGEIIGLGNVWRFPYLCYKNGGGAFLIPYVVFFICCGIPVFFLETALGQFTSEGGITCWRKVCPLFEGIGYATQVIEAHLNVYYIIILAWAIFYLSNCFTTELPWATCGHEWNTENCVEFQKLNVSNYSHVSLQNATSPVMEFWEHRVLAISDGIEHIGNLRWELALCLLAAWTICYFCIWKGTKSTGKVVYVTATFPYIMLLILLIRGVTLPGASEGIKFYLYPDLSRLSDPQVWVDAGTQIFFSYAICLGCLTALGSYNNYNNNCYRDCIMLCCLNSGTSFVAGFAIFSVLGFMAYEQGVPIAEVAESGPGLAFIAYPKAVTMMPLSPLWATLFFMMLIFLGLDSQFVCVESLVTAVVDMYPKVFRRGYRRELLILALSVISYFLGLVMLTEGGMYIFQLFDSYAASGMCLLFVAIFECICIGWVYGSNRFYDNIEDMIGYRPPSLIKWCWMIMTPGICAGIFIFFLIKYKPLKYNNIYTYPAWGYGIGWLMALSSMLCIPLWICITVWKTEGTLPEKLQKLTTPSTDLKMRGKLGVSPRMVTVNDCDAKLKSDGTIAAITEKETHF
Compound,IC50 ([1]; read-out: IC50),IC50 ([2]; read-out: IC50),IC50 ([3]; read-out: IC50),IC50 ([4]; read-out: IC50),IC50 [1],IC50 [2],IC50 [3],IC50 [4]
O=C(O)CN1CCC(NC(=O)c2ccc(Cl)cc2Cl)CC1,> 1000 µM,> 1000 µM,> 1000 µM,> 1000 µM,–,–,–,–
O=C(NC1CCN(C/C=C/c2ccccc2)CC1)c1ccc(Cl)cc1Cl,> 100 µM,> 100 µM,> 100 µM,> 100 µM,–,–,–,–
O=C(NC1CCN(Cc2ccccc2)CC1)c1ccc(F)cc1,> 300 µM,100 µM,> 300 µM,> 300 µM,–,–,–,–
N#CCCCN1CCC(NC(=O)c2ccc(Cl)cc2Cl)CC1,> 1000 µM,> 1000 µM,> 1000 µM,> 1000 µM,–,–,–,–
O=C(NC1CCNCC1)c1ccc(Cl)cc1Cl,> 1000 µM,> 1000 µM,> 1000 µM,> 1000 µM,–,–,–,–
COc1cccc(C(=O)NC2CCN(Cc3ccccc3)CC2)c1OC,> 500 µM,91 µM,> 500 µM,> 500 µM,–,–,–,–
CC(C)C(=O)NC1CCN(Cc2ccccc2)CC1,> 1000 µM,> 1000 µM,> 1000 µM,> 1000 µM,–,–,–,–
O=C(NC1CCN(Cc2ccc3ccccc3n2)CC1)c1ccc(Cl)cc1Cl,> 50 µM,> 50 µM,> 50 µM,> 50 µM,–,–,–,–
O=C(NC1CCN(Cc2cccnc2)CC1)c1ccc(Cl)cc1Cl,> 1000 µM,> 1000 µM,> 1000 µM,> 1000 µM,–,–,–,–
O=C(NC1CCN(Cc2ccccc2[N+](=O)[O-])CC1)c1ccc(Cl)cc1Cl,> 100 µM,> 100 µM,> 100 µM,> 100 µM,–,–,–,–
CCN1CCC(NC(=O)c2ccc(Cl)cc2Cl)CC1,> 1000 µM,> 1000 µM,> 1000 µM,> 1000 µM,–,–,–,–
O=C(NC1CCN(Cc2ccccc2)CC1)c1ccc2ccccc2c1,–,–,–,–,23 µM,15 µM,> 100 µM,> 100 µM
CC(C)(C)OC(=O)CN1CCC(NC(=O)c2ccc(Cl)cc2Cl)CC1,> 1000 µM,> 1000 µM,> 1000 µM,> 1000 µM,–,–,–,–
O=C(NC1CCN(Cc2ccc([N+](=O)[O-])cc2)CC1)c1ccc(Cl)cc1Cl,> 100 µM,> 100 µM,> 100 µM,> 100 µM,–,–,–,–
C#CCN1CCC(NC(=O)c2ccc(Cl)cc2Cl)CC1,> 1000 µM,> 1000 µM,> 1000 µM,> 1000 µM,–,–,–,–
CCOP(=O)(CCCN1CCC(NC(=O)c2ccc(Cl)cc2Cl)CC1)OCC,> 1000 µM,> 1000 µM,> 1000 µM,> 1000 µM,–,–,–,–
O=C(NC1CCN(Cc2ccc3ccccc3c2)CC1)c1ccc(Cl)cc1Cl,> 50 µM,> 50 µM,> 50 µM,> 50 µM,–,–,–,–
CN1CCC(NC(=O)c2ccc(Cl)cc2Cl)CC1,> 1000 µM,> 1000 µM,> 1000 µM,> 1000 µM,–,–,–,–
O=C(NC1CCN(Cc2ccncc2)CC1)c1ccc(Cl)cc1Cl,> 1000 µM,> 1000 µM,> 1000 µM,> 1000 µM,–,–,–,–
CCOc1ccccc1C(=O)NC1CCN(Cc2ccccc2)CC1,> 500 µM,180 µM,> 500 µM,> 500 µM,–,–,–,–
N#Cc1ccc(CN2CCC(NC(=O)c3ccc(Cl)cc3Cl)CC2)cc1,> 50 µM,> 50 µM,> 50 µM,> 50 µM,–,–,–,–
N#Cc1ccccc1CN1CCC(NC(=O)c2ccc(Cl)cc2Cl)CC1,> 50 µM,> 50 µM,> 50 µM,> 50 µM,–,–,–,–
O=C(CN1CCC(NC(=O)c2ccc(Cl)cc2Cl)CC1)c1ccccc1,> 100 µM,> 100 µM,> 100 µM,> 100 µM,–,–,–,–
O=C(NC1CCN(Cc2ccccc2)CC1)c1ccc2c(c1)OCO2,–,–,–,–,63 µM,42 µM,> 100 µM,> 100 µM
O=C(NC1CCN(Cc2ccccc2)CC1)c1ccccc1,> 1000 µM,290 µM,> 1000 µM,> 1000 µM,–,–,–,–
O=C(NC1CCN(Cc2ccccc2)CC1)c1cccc(C(F)(F)F)c1,> 500 µM,170 µM,> 500 µM,> 500 µM,–,–,–,–
CCCN1CCC(NC(=O)c2ccc(Cl)cc2Cl)CC1,> 1000 µM,> 1000 µM,> 1000 µM,> 1000 µM,–,–,–,–
O=C(NC1CCN(Cc2ccccn2)CC1)c1ccc(Cl)cc1Cl,> 1000 µM,> 1000 µM,> 1000 µM,> 1000 µM,–,–,–,–
O=C(NC1CCN(Cc2ccc(I)cc2)CC1)c1ccc(Cl)cc1Cl,> 100 µM,> 100 µM,> 100 µM,> 100 µM,–,–,–,–
COC(=O)c1ccc(CN2CCC(NC(=O)c3ccc(Cl)cc3Cl)CC2)cc1,> 100 µM,> 100 µM,> 100 µM,> 100 µM,–,–,–,–
